Assay results from ChEMBL document CHEMBL3580550, “Antibacterial Polyketide Heterodimers from Pyrenacantha kaurabassana Tubers” (2015).
Converted amounts (≈) assume the structure as drawn.

Experiments:
Assay type in all cases: functional
Helicobacter pylori [1] = experiment: Bactericidal activity against Helicobacter pylori J99 assessed as compound concentration causing reduction in viable colony-forming units pre-incubated for 2 hrs followed by incubation at 37 degC under microaerophilic conditions for 72 hrs
How it was run: (§1)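 H. pylori J99 came from 24 h cultures on Skirrow's medium (microaerobic, 37 °C) and was resuspended in brain heart infusion. Compound at 100 μg/mL final was mixed with 10^6 CFU/mL bacteria and held 2 h at 37 °C. Controls were BHI alone and amoxicillin at 10 μg/mL. Samples were serially 10-fold diluted in warm PBS and plated in triplicate on Skirrow's (72 h, 37 °C, microaerophilic). Kill was log10 CFU/mL (0 h) minus log10 CFU/mL (2 h).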

Staphylococcus aureus [2] = experiment: Antibacterial activity against Staphylococcus aureus isolated from tibial leg ulcer patient assessed as inhibition of visible bacterial growth incubated for 24 hrs at 37 degC by broth microdilution method
How it was run: (§2)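 MICs were determined by broth microdilution against S. aureus strains maintained on Mueller Hinton agar (24 h, 37 °C). Final compound concentrations ranged from 0.39 to 100 μg/mL. Inoculum was 10^5 CFU/mL final per well, incubated 24 h at 37 °C. MIC was the lowest concentration preventing visible growth. Wells were run in triplicate and the experiment was repeated three times.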

Staphylococcus aureus [3] = experiment: Antibacterial activity against Staphylococcus aureus ATCC 29213 assessed as inhibition of visible bacterial growth incubated for 24 hrs at 37 degC by broth microdilution method; conditions: ATCC 29213, 24 h; how it was run: as §2
Helicobacter pylori [4] = experiment: Bactericidal activity against Helicobacter pylori J99 assessed as reduction in viable colony-forming units pre-incubated for 2 hrs followed by incubation at 37 degC under microaerophilic conditions for 72 hrs; how it was run: as §1
Staphylococcus aureus [5] = experiment: Antibacterial activity against Staphylococcus aureus isolated from tibial osteomyelitis patient assessed as inhibition of visible bacterial growth incubated for 24 hrs at 37 degC by broth microdilution method; how it was run: as §2
Helicobacter pylori [6] = experiment: Bactericidal activity against Helicobacter pylori J99 assessed as reduction in viable colony-forming units pre-incubated for 2 hrs followed by incubation at 37 degC under microaerophilic conditions for 72 hrs relative to initial inoculum; how it was run: as §1

Structure (SMILES) | Activity (Helicobacter pylori [1]) [µM] | MIC (Staphylococcus aureus [2]) [µM] | MIC (Staphylococcus aureus [3]) [µM] | log10CFU/ml (Helicobacter pylori [4]) | MIC (Staphylococcus aureus [5]) [µM] | Activity (Helicobacter pylori [6]) [%]
COc1cc(O)c2c(O)c3c(c(-c4c(OC)cc5c(c4O)C(=O)c4c(O)cc(C)cc4C5=O)c2c1)CC(C)OC3=O (stereo unspecified) | 179.8 | 89.9 (≈ 50 µg/mL) | 89.9 (≈ 50 µg/mL) | 0.42 | 89.9 (≈ 50 µg/mL) | –
NC[C@H]1O[C@H](O[C@H]2[C@H](O)[C@@H](O[C@H]3O[C@H](CO)[C@@H](O)[C@H](N)[C@H]3O)[C@H](N)C[C@@H]2N)[C@H](O)[C@@H](O)[C@@H]1O [KANAMYCIN] | – | 8.3 (≈ 4.02 µg/mL) | 8.3 (≈ 4.02 µg/mL) | – | 8.3 (≈ 4.02 µg/mL) | –
COc1cc(O)c2c(O)c3c(c(-c4c(OC)cc5c(c4O)C(=O)c4c(O)cc(C)c(OC)c4C5=O)c2c1)CC(C)OC3=O (stereo unspecified) | 170.6 | 2.7 (≈ 1.58 µg/mL) | 10.7 (≈ 6.28 µg/mL) | 6 | 10.7 (≈ 6.28 µg/mL) | >99.9
CC1(C)S[C@@H]2[C@H](NC(=O)[C@H](N)c3ccc(O)cc3)C(=O)N2[C@H]1C(=O)O [AMOXICILLIN] | 274 | – | – | 0.51 | – | –
